Data on 32 compounds can be found in ChEMBL document CHEMBL1158554, “3,5-Diaryl-1H-pyrazole as a molecular scaffold for the synthesis of apoptosis-inducing agents” (2010).

For assay [1], the system named is AGS. The assay is described as follows: Growth inhibition of human AGS cells after 48 hrs by MTT assay. In kind it is functional. Summed up:
(§1)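 Cells seeded 3000/well (OVCA, SW620, H460) or 5000/well (AGS), grown 24 h, then exposed to serial dilutions (DMSO stock) for 48 h at 37 °C, 5% CO2. MTT (2 mg/ml in PBS) added for 2 h; formazan dissolved in DMSO and read at 570 nm. Inhibition = (1 − At/Ac)×100 vs vehicle; GI50 interpolated from dose–response curves; four to six separate experiments, mean ± SEM.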
For orientation: Formazan colour is commonly taken as a measure of viable cells.

Assay [2] relates to NCI-H460. In words: Growth inhibition of human H460 cells after 48 hrs by MTT assay. The conditions noted are these: NCI-H460, 48 h. In kind it is functional. Summed up: as §1
The subject of assay [3] is OVCAR. The assay is described as follows: Growth inhibition of human OVCAR cells after 48 hrs by MTT assay. In kind it is functional. Summed up: as §1
For assay [4], the system named is SW-620. The assay is described as follows: Growth inhibition of human SW620 cells after 48 hrs by MTT assay. The conditions noted are these: SW-620, 48 h. It counts as functional. Summed up: as §1
Assay [5] concerns AGS. In words: Growth inhibition of human AGS cells at 40 uM after 48 hrs by MTT assay. It counts as functional, cell-based. Summed up: (§2)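 MTT growth inhibition at the top tested concentration of 40 uM, 48 h exposure, cells seeded as for GI50 (3000/well OVCA, SW620, H460; 5000/well AGS).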
Assay [6] relates to OVCAR. In words: Growth inhibition of human OVCAR cells at 40 uM after 48 hrs by MTT assay. In kind it is functional, cell-based. Summed up: as §2
The test system of assay [7] is NCI-H460. The assay is described as follows: Growth inhibition of human H460 cells at 40 uM after 48 hrs by MTT assay. It counts as functional, cell-based. Summed up:
as §2

The test system of assay [8] is SW-620. In words: Growth inhibition of human SW620 cells at 40 uM after 48 hrs by MTT assay. In kind it is functional, cell-based. Summed up: as §2
Assay [9] deals with OVCAR. The assay is described as follows: Cell cycle arrest in human OVCAR cells assessed as accumulation at sub-G1 phase at 1.2 uM after 24 hrs by propidium iodide staining-based FACS analysis. In kind it is functional. Summed up:
(§3)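 OVCA cells given 0.5% DMSO or compound for 24 h, harvested, PBS-rinsed, fixed in 80% ethanol and held at −20 °C until analysis. Propidium iodide DNA staining and flow cytometry; apoptotic nuclei scored as the subdiploid (sub-G1) peak, given as percent of the whole population. Untreated cells served as blank.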

In assay [10] the test system is OVCAR. The assay is described as follows: Cell cycle arrest in human OVCAR cells assessed as accumulation at sub-G1 phase at 2.5 uM after 24 hrs by propidium iodide staining-based FACS analysis. In kind it is functional. Summed up:
as §3
On the technique in general: A flow cytometer gives signals particle by particle.

The target of assay [11] is RAC-alpha serine/threonine-protein kinase (Homo sapiens) (UniProt P31749). The assay is described as follows: Inhibition of Akt phosphorylation in human OVCAR cells at 1.2 to 5 uM after 16 hrs by Western blot analysis. It counts as cell-based. Summed up: (§4)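 OVCA cells treated 16 h (vehicle 1% DMSO), washed in PBS, lysed; 50 ug protein run on 15% SDS-PAGE, transferred to nitrocellulose, blocked overnight at 4 °C in TBST/5% milk. Probed with anti-PARP (1:500), anti-cleaved caspase-3, anti-cleaved caspase-9, anti-phospho-Akt, anti-Akt, anti-beta-actin (1:1000), then secondary IgG 1:10,000 for 1 h at room temperature; ECL detection. Total Akt used as reference for phospho-Akt.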
Sequence of RAC-alpha serine/threonine-protein kinase (Homo sapiens) (P31749 whole entry): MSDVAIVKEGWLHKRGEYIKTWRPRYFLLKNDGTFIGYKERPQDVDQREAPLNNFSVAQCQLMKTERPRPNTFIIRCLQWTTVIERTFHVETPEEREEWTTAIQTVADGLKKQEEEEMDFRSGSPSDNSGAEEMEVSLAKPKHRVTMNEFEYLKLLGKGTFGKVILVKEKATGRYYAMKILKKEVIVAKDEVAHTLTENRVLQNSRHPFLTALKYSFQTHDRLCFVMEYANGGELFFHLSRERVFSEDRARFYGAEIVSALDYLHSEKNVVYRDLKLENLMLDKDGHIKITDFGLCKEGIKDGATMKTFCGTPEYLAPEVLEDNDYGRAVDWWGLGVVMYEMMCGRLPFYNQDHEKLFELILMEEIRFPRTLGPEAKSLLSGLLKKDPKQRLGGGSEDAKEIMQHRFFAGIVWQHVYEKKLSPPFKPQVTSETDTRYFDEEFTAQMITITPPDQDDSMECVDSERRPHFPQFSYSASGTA

In assay [12] the test system is OVCAR. The assay is described as follows: Cell cycle arrest in human OVCAR cells assessed as accumulation at sub-G1 phase at 5 uM after 24 hrs by propidium iodide staining-based FACS analysis. It counts as functional. Summed up:
as §3

The test system of assay [13] is OVCAR. The assay is described as follows: Induction of apoptosis in human OVCAR cells assessed as PARP cleavage at 1.2 to 5 uM after 16 hrs by Western blot analysis. It counts as functional, cell-based. Summed up:
as §4
(In general: Immunoblotting shows a protein as a band on a membrane.)

Assay [14] deals with OVCAR. The assay is described as follows: Induction of apoptosis in human OVCAR cells assessed as increase in cleaved caspase-3 level at 1.2 to 5 uM after 16 hrs by Western blot analysis. In kind it is functional, cell-based. Summed up: as §4
Assay [15] relates to OVCAR. The assay is described as follows: Induction of apoptosis in human OVCAR cells assessed as increase in cleaved caspase-9 level at 1.2 to 5 uM after 16 hrs by Western blot analysis. It counts as functional, cell-based. Summed up:
as §4

Calls of active or inactive are those of the source. The calls are words filed in the database; no cut-off is given here.

Broadly, the GI50 is the concentration giving 50% growth inhibition. High values mean less potent growth inhibition, low ones more potent growth inhibition. `O=[N+]([O-])c1ccc(-c2cc(-c3ccccc3-c3ccccc3)n[nH]2)cc1`: the GI50 in [1] was 1.2 µM; in assay [2], 2.7 µM; in assay [3] it was 3.4 µM; in [4] it was 12.2 µM.
Regarding `O=[N+]([O-])c1ccc(-c2cc(-c3ccc(C(F)(F)F)cc3)n[nH]2)cc1`, the “growth inhibition (GI)” value in assay [5], in assay [6] and in [7] was “inactive” throughout.
With `O=[N+]([O-])c1ccc(-c2cc(-c3ccc(Br)cc3)n[nH]2)cc1`, the “growth inhibition (GI)” value in assay [7] was “inactive”. Moreover, the GI50 was 14.6 µM in [1], 17.5 µM in assay [3] and 28.6 µM in assay [4].
Regarding `COc1ccc(-c2cc(-c3ccccc3)n[nH]2)cc1`, the GI50 in assay [1] stood at 11.3 µM; in assay [2], 10.4 µM; in assay [3], 9.9 µM; in assay [4] it was 27.2 µM.
Regarding `O=[N+]([O-])c1ccc(-c2cc(-c3ccc(Cl)cc3)n[nH]2)cc1`, the “growth inhibition (GI)” value in assay [6] was “inactive”. Further, the figures for the GI50 in assay [1], in [2] and in assay [4] were 24.1 µM, 20.7 µM and 12.2 µM, respectively.
As for `COc1cccc(-c2cc(-c3ccc([N+](=O)[O-])cc3)[nH]n2)c1`, the “growth inhibition (GI)” value in assay [5] and in [8] was “inactive” in each case. For the same compound, the GI50 in [2] amounted to 11.2 µM; in assay [3], 19.1 µM.
As to `COc1ccccc1-c1cc(-c2ccc(N)cc2)[nH]n1`, the “growth inhibition (GI)” value in [5], in assay [6] and in [7] was “inactive” throughout. The compound also returned a GI50 in [4] of 21.1 µM.
Regarding `COc1ccc(-c2cc(-c3ccc(C(F)(F)F)cc3)n[nH]2)cc1`, the “growth inhibition (GI)” value in assay [7] was “inactive”. Also, the GI50 in assay [1] turned out to be 14.8 µM; in assay [3], 22.8 µM; in assay [4], 11.2 µM.
Consider `Nc1ccc(-c2cc(-c3ccc(C(F)(F)F)cc3)n[nH]2)cc1`, for which the “growth inhibition (GI)” value in assay [5] and in [8] was “inactive” each time. Further, the GI50 came to 21.5 µM in assay [2] and 18.6 µM in assay [3].
Regarding `O=[N+]([O-])c1ccc(-c2cc(-c3ccccc3)n[nH]2)cc1`, the “growth inhibition (GI)” value in assay [5] and in [8] was “inactive” in each case. Besides, the GI50 turned out to be 10.2 µM in assay [2] and 7.2 µM in assay [3].
For the compound `O=[N+]([O-])c1ccc(-c2cc(-c3ccc(F)cc3)n[nH]2)cc1`, the “growth inhibition (GI)” value in assay [6] and in [7] was “inactive” in each case. Further, the GI50 in assay [1] amounted to 18.3 µM; in assay [4], 18.1 µM.
`COc1ccc(-c2cc(-c3ccccc3-c3ccccc3)n[nH]2)cc1`: the Activity in assay [9] worked out at 14.97%; in assay [10], 20.53%; in [12], 32.05%. Besides, the inhibition entry in assay [11] is “Active”. Moreover, the result in assay [13], in assay [14] and in assay [15] was Active. Besides, the GI50 was 0.79 µM in assay [1], 0.73 µM in assay [2], 0.67 µM in assay [3] and 0.89 µM in [4].
For `Oc1ccccc1-c1cc(-c2ccccc2-c2ccccc2)n[nH]1`, the GI50 stood at 7.5 µM in assay [1], 4.6 µM in [2], 5.8 µM in assay [3] and 10.6 µM in [4].
Consider `COc1ccc(-c2cc(-c3ccc([N+](=O)[O-])cc3)[nH]n2)cc1`, for which, in [5], the “growth inhibition (GI)” value was “inactive”. Besides, the figures for the GI50 in assay [2], in [3] and in assay [4] were 18.3 µM, 27.3 µM and 14.3 µM, respectively.
As for `Oc1ccc(-c2cc(-c3ccc(C(F)(F)F)cc3)n[nH]2)cc1`, the GI50 in assay [1] came to 9.8 µM; in assay [2], 20.1 µM; in [3] it was 9.2 µM; in [4], 19.6 µM.
Take `COc1ccc(-c2cc(-c3ccc([N+](=O)[O-])cc3)[nH]n2)cc1OC`: in assay [5], the “growth inhibition (GI)” value was “inactive”. In addition, the GI50 in assay [2] is 17.9 µM; in [3] it was 28.9 µM; in [4] it was 26.4 µM.
`Oc1ccc(-c2cc(-c3ccccc3-c3ccccc3)n[nH]2)cc1`: the GI50 in assay [1] is 9.2 µM; in [2], 6.9 µM; in assay [3], 6.2 µM; in [4] it was 25.9 µM.
For `COc1ccc(-c2cc(-c3ccc4ccccc4c3)n[nH]2)cc1` the same measures were 19 µM, 13.2 µM, 17.5 µM and 26.9 µM.
Regarding `COc1ccc(-c2cc(-c3ccc(F)cc3)n[nH]2)cc1`, the “growth inhibition (GI)” value in assay [5], in assay [8] and in [7] was “inactive” throughout. The same compound had a GI50 in assay [3] of 14 µM.
Consider `COc1ccc(-c2cc(-c3ccc(N)cc3)[nH]n2)cc1`, for which the “growth inhibition (GI)” value in assay [5], in assay [8], in assay [6] and in [7] was “inactive” throughout.
In the case of `CN(C)c1ccc(-c2cc(-c3ccc(C(F)(F)F)cc3)n[nH]2)cc1`, the “growth inhibition (GI)” value in [5], in assay [8] and in assay [7] was “inactive” each time.
Turning to `Nc1ccc(-c2cc(-c3ccccc3-c3ccccc3)n[nH]2)cc1`, in [8], the “growth inhibition (GI)” value is “inactive”. The GI50 is 8.4 µM in assay [1], 8.2 µM in [2] and 17.9 µM in assay [3].
For `COc1cccc(-c2cc(-c3ccccc3-c3ccccc3)n[nH]2)c1` the same measures were “inactive”, 7.5 µM, 8.7 µM and 5.8 µM.
Turning to `COc1ccccc1-c1cc(-c2ccccc2-c2ccccc2)n[nH]1`, the “growth inhibition (GI)” value in assay [5] and in assay [8] was “inactive” in each case. Moreover, the values for the concentration for 50% growth inhibition (GI50) in assay [2] and in [3] were 9.1 µM and 14.2 µM, respectively.
Regarding `COc1cccc(-c2cc(-c3ccc(N)cc3)[nH]n2)c1`, the “growth inhibition (GI)” value in [5], in [8], in assay [6] and in [7] was “inactive” in each case.
Consider `COc1ccc(-c2cc(-c3ccc(Br)cc3)n[nH]2)cc1`, for which the “growth inhibition (GI)” value in [5] and in assay [8] was “inactive” throughout. Besides, the GI50 in assay [2] worked out at 27.1 µM; in [3], 20.7 µM.
Consider `COc1ccc(-c2cc(-c3ccc(N)cc3)[nH]n2)cc1OC`, for which the “growth inhibition (GI)” value in assay [5], in assay [8], in [6] and in assay [7] was “inactive” each time.
Regarding `O=[N+]([O-])c1ccc(-c2cc(-c3ccc4c(c3)OCO4)n[nH]2)cc1`, the GI50 in [1] was determined as 13.1 µM; in assay [2] it was 8.9 µM; in [3] it was 10.8 µM; in assay [4] it was 23.5 µM.
Regarding `Nc1ccc(-c2cc(-c3ccccc3)n[nH]2)cc1`, the “growth inhibition (GI)” value in [5] and in [6] was “inactive” each time. The GI50 in [2] stood at 26.7 µM; in assay [4], 25.4 µM.
Turning to `COc1ccccc1-c1cc(-c2ccc([N+](=O)[O-])cc2)[nH]n1`, the “growth inhibition (GI)” value in [5] and in assay [8] was “inactive” each time. Further, the GI50 in assay [2] was 20.5 µM; in assay [3], 11.7 µM.
Take `COc1ccc(-c2cc(-c3ccc(Cl)cc3)n[nH]2)cc1`: the “growth inhibition (GI)” value in [5] and in assay [8] was “inactive” throughout. The GI50 in assay [2] was found to be 11.6 µM; in [3], 12.8 µM.
With `O=[N+]([O-])c1cccc(-c2cc(-c3ccccc3)n[nH]2)c1`, the “growth inhibition (GI)” value in assay [8] is “inactive”. For the same compound, the GI50 in assay [1] was 11.4 µM; in [2], 6.1 µM; in assay [3] it was 5.8 µM.
